Active and inactive are the calls of the source. No cut-off for these calls is given here.

Assay [1] addresses T1, Sphingosine 1-phosphate receptor 4 (Homo sapiens, UniProt O95977).
T1 sequence (O95977 whole entry): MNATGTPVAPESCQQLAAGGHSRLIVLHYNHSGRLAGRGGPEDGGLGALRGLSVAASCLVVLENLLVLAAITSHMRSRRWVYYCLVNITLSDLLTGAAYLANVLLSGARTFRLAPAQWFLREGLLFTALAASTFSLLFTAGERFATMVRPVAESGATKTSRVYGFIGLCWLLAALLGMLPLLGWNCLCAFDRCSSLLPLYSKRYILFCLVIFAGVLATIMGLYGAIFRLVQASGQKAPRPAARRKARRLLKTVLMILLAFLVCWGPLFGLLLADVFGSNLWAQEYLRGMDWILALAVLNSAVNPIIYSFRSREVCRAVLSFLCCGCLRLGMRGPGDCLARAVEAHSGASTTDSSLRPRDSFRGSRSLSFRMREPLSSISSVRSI
Nature of the assay: Antagonist activity at human S1P4 receptor expressed in EDG6-bla U2OS cells coexpressing human endothelial differentiation gene 6 linked to GAL4-VP16 assessed as beta-lactamase expression by FRET assay. Type of assay: functional, cell-based. An outline of the steps: (§1)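 Human EDG6 (S1P4) Tango assay in U2OS cells: the receptor is fused via a TEV protease site to a GAL4-VP16 transcription factor, with a co-expressed beta-arrestin/TEV protease fusion. Read-out is a beta-lactamase reporter driven by a UAS response element. Compounds were tested up to 25 μM, with percentage inhibition at 25 μM; values are the mean of n = 3 determinations.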

The target of assay [2] is T2, Sphingosine 1-phosphate receptor 4 (Homo sapiens) (UniProt O95977).
T2 sequence (whole entry): T1 sequence (O95977 whole entry)
Nature of the assay: Antagonist activity at human S1P4 receptor expressed in EDG6-bla U2OS cells coexpressing human endothelial differentiation gene 6 linked to GAL4-VP16 assessed as beta-lactamase expression at 25 uM by FRET assay. The format is functional, cell-based. The method, boiled down: as §1

Assay [3] addresses T3, Sphingosine 1-phosphate receptor 5 (Homo sapiens, UniProt Q9H228). Nature of the assay: Inhibition of S1P5 receptor at 25 uM.
Assay [4] deals with T4, Sphingosine 1-phosphate receptor 2 (Homo sapiens, UniProt O95136). As to the kind of experiment: Inhibition of S1P2 receptor at 25 uM.
In assay [5] the target is T5, Sphingosine 1-phosphate receptor 1 (Homo sapiens, UniProt P21453). Nature of the assay: Inhibition of S1P1 receptor at 25 uM.
Assay [6] deals with T6, Sphingosine 1-phosphate receptor 3 (Homo sapiens, UniProt Q99500). Nature of the assay: Inhibition of S1P3 receptor at 25 uM.
Assay [7] deals with T4, Sphingosine 1-phosphate receptor 2. As to the kind of experiment: Inhibition of S1P2 receptor. The following applies: concentration not given here.
The target is the same in assay [8]. As to the kind of experiment: Antagonist activity at S1P2 receptor. The format is functional.
Assay [9] concerns the target T5, Sphingosine 1-phosphate receptor 1. Nature of the assay: Antagonist activity at S1P1 receptor upto 25 uM. The format is functional.
The target in assay [10] is T6, Sphingosine 1-phosphate receptor 3. As to the kind of experiment: Antagonist activity at S1P3 receptor. The format is functional.
The target of assay [11] is T5, Sphingosine 1-phosphate receptor 1. As to the kind of experiment: Antagonist activity at S1P1 receptor. Type of assay: functional.
The target in assay [12] is T3, Sphingosine 1-phosphate receptor 5. Nature of the assay: Antagonist activity at S1P5 receptor. The format is functional.

T5 sequence (P21453 whole entry): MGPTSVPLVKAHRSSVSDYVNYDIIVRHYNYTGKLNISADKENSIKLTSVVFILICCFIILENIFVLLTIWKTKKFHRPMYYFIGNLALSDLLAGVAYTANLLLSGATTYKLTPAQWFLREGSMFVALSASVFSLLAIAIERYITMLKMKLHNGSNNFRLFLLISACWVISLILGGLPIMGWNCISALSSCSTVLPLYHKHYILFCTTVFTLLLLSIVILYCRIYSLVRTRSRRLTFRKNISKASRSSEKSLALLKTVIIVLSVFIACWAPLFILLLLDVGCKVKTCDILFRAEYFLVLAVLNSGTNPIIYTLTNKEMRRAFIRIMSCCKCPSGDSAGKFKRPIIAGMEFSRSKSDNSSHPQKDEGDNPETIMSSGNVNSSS
T3 sequence (Q9H228 whole entry): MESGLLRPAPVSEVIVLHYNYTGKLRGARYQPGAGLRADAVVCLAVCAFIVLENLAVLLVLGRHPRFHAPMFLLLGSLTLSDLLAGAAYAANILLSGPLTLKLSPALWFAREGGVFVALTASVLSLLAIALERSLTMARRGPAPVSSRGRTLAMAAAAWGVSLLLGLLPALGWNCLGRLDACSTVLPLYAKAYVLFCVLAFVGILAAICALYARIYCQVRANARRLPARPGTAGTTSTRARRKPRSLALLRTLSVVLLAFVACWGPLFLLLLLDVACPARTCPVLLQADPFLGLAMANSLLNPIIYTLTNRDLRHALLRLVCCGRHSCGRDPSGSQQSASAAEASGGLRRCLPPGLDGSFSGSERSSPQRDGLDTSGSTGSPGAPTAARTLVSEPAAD
T4 sequence (O95136 whole entry): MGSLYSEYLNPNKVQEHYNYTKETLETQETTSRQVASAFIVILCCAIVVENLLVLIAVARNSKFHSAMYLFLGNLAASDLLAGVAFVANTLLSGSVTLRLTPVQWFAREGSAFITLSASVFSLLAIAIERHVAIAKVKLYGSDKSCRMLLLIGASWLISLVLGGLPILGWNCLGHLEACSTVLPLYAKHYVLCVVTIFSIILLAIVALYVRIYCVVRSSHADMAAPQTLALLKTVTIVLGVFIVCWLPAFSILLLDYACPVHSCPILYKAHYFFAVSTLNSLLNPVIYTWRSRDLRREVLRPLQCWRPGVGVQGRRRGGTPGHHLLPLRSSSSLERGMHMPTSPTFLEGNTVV
T6 sequence (Q99500 whole entry): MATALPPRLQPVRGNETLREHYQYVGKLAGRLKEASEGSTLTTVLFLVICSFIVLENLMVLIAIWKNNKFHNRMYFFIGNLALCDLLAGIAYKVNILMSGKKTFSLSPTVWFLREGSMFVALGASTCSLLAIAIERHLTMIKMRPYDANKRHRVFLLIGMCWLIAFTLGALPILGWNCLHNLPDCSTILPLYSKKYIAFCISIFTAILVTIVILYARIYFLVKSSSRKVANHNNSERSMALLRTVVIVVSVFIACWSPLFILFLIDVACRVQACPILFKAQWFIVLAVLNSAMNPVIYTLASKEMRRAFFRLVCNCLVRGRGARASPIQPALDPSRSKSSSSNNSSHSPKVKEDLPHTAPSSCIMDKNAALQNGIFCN

In general, IC50 refers to the concentration needed to halve the response being measured. Regarding `Cc1ccc(C)c(-c2ccc(C(=O)Nc3c(C)cccc3C)n2C)c1`, in assay [1], the IC50 was 6300 nM.
`Cc1cccc(C)c1NCc1ccc(-c2cc(Cl)ccc2Cl)o1`: the result in [2] was inactive.
Usually inhibition stands for the change of the read-out against control, counted positive when it falls. Higher therefore signals a response far below the control. As to `Cc1ccc(C)c(-c2cccc(C(=O)Nc3c(C)cccc3C)c2)c1`, the inhibition in assay [3] turned out to be 40%; in assay [4], 25%; in [5], 30%; in [6], 40%. Also, in [1], the IC50 turned out to be 75 nM.
With `Cc1ccc(C)c(-c2cc(C(=O)Nc3c(C)cccc3C)co2)c1`, in assay [1], the IC50 was 233 nM.
For `CCc1cccc(C)c1NC(=O)c1nnc(-c2cc(Cl)ccc2Cl)o1`, the outcome in [2] was inactive.
Regarding `Cc1ccc(C)c(-c2ccc(C(=O)Nc3c(C)cccc3C)s2)c1`, the inhibition in [3] was determined as 30%; in assay [7], 40%; in assay [6], 35%. Further, the IC50 is 59 nM in assay [1] and 1100 nM in assay [8]. For the same compound, the result in assay [9] was inactive.
As for `Cc1cccc(C)c1NC(=O)c1cccc(-c2cc(Cl)ccc2Cl)n1`, in assay [2], the outcome was inactive.
`Cc1cccc(C)c1NC(=O)c1ccc(-c2cc(Cl)ccc2Cl)o1`: the concentration for half-maximal inhibition (IC50) in assay [10] and in assay [11] was greater than 20000 nM in each case.
For the compound `Cc1ccc(C)c(-c2ccc(C(=O)Nc3c(C)cccc3C)o2)c1`, the IC50 in assay [12], in assay [10] and in assay [11] was greater than 20000 nM in each case.
On to `Cc1ccc(C)c(-c2oc(C(=O)Nc3c(C)cccc3C)cc2C)c1`, for which the IC50 in assay [1] worked out at 911 nM.
Consider `Cc1ccc(C)c(-c2cc(C(=O)Nc3c(C)cccc3C)ccc2C)c1`, for which the IC50 in assay [1] was found to be 2400 nM.
With `Cc1ccc(C)c(-c2cc(C)c(C(=O)Nc3c(C)cccc3C)o2)c1`, in assay [1], the IC50 was 173 nM.
`Cc1ccc(C)c(-c2coc(C(=O)Nc3c(C)cccc3C)c2)c1`: in [1], the half-inhibitory concentration (IC50) turned out to be 211 nM.

The record behind these values is ChEMBL document CHEMBL1821582, “SAR analysis of innovative selective small molecule antagonists of sphingosine-1-phosphate 4 (S1P₄) receptor” (Bioorg Med Chem Lett, 2011).
